Experiments:
[1] = Cytotoxicity against human Huh5-2 cells carrying HCV genotype 1b I389luc-ubi-neo/NS3-3'/5.1 replicon assessed as cell morphological changes after 72 hrs by microscopic analysis; format: cell-based; conditions: huh-5-2, 72 h
How it was run: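 Huh-5-2 replicon cells examined by microscopy for changes in cell morphology after 72 h of compound treatment.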

[2] = Selectivity index, ratio of CC50 for human Huh5-2 cells to EC50 for HCV genotype 1b I389luc-ubi-neo/NS3-3'/5.1 replicon infected in human Huh5-2 cells; parameters: species or system Huh-5-2
Hepatitis C virus = experiment: Antiviral activity against HCV genotype 1b I389luc-ubi-neo/NS3-3'/5.1 replicon infected in human Huh5-2 cells assessed as inhibition of virus replication by luciferase assay; format: functional, cell-based, Hepacivirus hominis; conditions: Huh-5-2
[3] = system: Hepatitis C virus isolate HC-J4; experiment: Inhibition of RNA-dependent RNA polymerase activity of HCV genotype 1b HC-J4 recombinant N-terminal histidine tagged C-terminal 21 aminoacids truncated NS5B polymerase at 50 uM after 1 hr by standard primer dependent elongation assay
How it was run: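 Recombinant NS5BCΔ21 genotype 1b in a primer-dependent elongation assay. […] IC50 is the concentration halving enzyme activity in vitro; mean ± SD of two independent experiments in duplicate.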

[4] = Inhibition of RNA-dependent RNA polymerase activity of HCV genotype 1b HC-J4 recombinant N-terminal histidine tagged C-terminal 21 aminoacids truncated NS5B polymerase after 1 hr by standard primer dependent elongation assay; parameters: species or system Hepatitis C virus isolate HC-J4
How it was run: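 Recombinant NS5BCΔ21 genotype 1b in a primer-dependent elongation assay. IC50 is the concentration halving enzyme activity in vitro; mean ± SD of two independent experiments in duplicate.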

[5] = Cytostatic activity against human Huh5-2 cells carrying HCV genotype 1b I389luc-ubi-neo/NS3-3'/5.1 replicon assessed as reduction in metabolic activity after 72 hrs by MTS assay; format: ADME, cell-based, Huh-5-2; conditions: for CC50: huh-5-2, 72 h
How it was run: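 Replicon-bearing Huh-5-2 cells run in parallel with the antiviral read-out; CC50 is the concentration halving MTS bioreduction to formazan, taken as the antimetabolic effect on host cells; mean ± SD from at least three dose–response curves.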

[6] = Induction of steatosis in human Huh-9-13 cells assessed as intracellular accumulation of […] lipids at 100 uM by Nile Red staining; format: cell-based

| Structure (SMILES) | Activity [1] | Ratio CC50/EC50 [2] | EC50 (Hepatitis C virus) | EC90 (Hepatitis C virus) | inhibition [3] | IC50 [4] | CC50 [5] | Activity [6] | CC50 at 72 h [5] |
| --- | --- | --- | --- | --- | --- | --- | --- | --- | --- |
| CN1c2c(C(=O)Nc3ccc(NS(C)(=O)=O)cc3)nn(-c3ccc(C(F)(F)F)cc3)c2-c2ccccc2S1(=O)=O | Toxic | >23 | 7.3 µM | 31.2 µM | > 50% | 36.3 µM | > 169 µM |  |  |
| Cc1cccc(-n2nc(C(=O)Nc3ccc(NS(C)(=O)=O)cc3)c3c2-c2ccccc2S(=O)(=O)N3C)c1 | Toxic | >46 | 5.1 µM | 11.8 µM | > 50% | 21.2 µM | > 233 µM |  |  |
| COc1cccc(-n2nc(C(=O)Nc3ccc(NS(C)(=O)=O)cc3)c3c2-c2ccccc2S(=O)(=O)N3C)c1 | Toxic | >16 | 11 µM |  | < 50% | > 50 µM | > 181 µM |  |  |
| CN1c2c(C(=O)Nc3ccc(NS(C)(=O)=O)cc3)nn(-c3cccc(Br)c3)c2-c2ccccc2S1(=O)=O | Toxic | >20 | 8.3 µM | 26 µM | > 50% | 7.7 µM | > 166 µM |  |  |
| CN1c2c(NC(=O)c3ccc(NS(C)(=O)=O)cc3)nn(-c3cccc(F)c3)c2-c2ccccc2S1(=O)=O | Toxic | 2.3 | 80.8 µM |  | < 50% | > 50 µM | 160 µM |  |  |
| Cc1ccc(-n2nc(C(=O)Nc3ccc(NS(C)(=O)=O)cc3)c3c2-c2ccccc2S(=O)(=O)N3C)cc1 | Non-toxic | 39 | 4.8 µM | 19.6 µM | > 50% | 14.7 µM | > 186 µM |  |  |
| CN1c2c(C(=O)Nc3ccc(NS(C)(=O)=O)cc3)nn(-c3ccc(F)c(F)c3)c2-c2ccccc2S1(=O)=O | Toxic | 9.9 | 13.9 µM |  | > 50% | 25.4 µM | 138 µM |  |  |
| Cc1ccccc1-n1nc(C(=O)Nc2ccc(NS(C)(=O)=O)cc2)c2c1-c1ccccc1S(=O)(=O)N2C | Toxic | >16 | 14.3 µM |  | > 50% | 30.8 µM | > 233 µM |  |  |
| CN1c2c(C(=O)Nc3ccc(OCC(N)=O)cc3)nn(-c3cccc(F)c3)c2-c2ccccc2S1(=O)=O | Toxic | >13 | 15 µM | 34 µM | < 50% | > 50 µM | > 192 µM |  |  |
| Cc1ccc(-n2nc(C(=O)Nc3ccc(NS(C)(=O)=O)cc3)c3c2-c2ccccc2S(=O)(=O)N3C)cc1C | Toxic | >29 | 6.2 µM | 20 µM | < 50% | > 50 µM | > 181 µM |  |  |
| CN1c2c(C(=O)Nc3ccc(NS(C)(=O)=O)cc3)nn(-c3ccccc3Cl)c2-c2ccccc2S1(=O)=O | Toxic | >30 | 7.4 µM | 20.8 µM | > 50% | 17.8 µM | > 224 µM |  |  |
| CN1c2c(C(=O)Nc3ccc(NS(C)(=O)=O)cc3)nn(-c3ccccc3C(F)(F)F)c2-c2ccccc2S1(=O)=O | Toxic | >7 | 25 µM |  | < 50% | > 50 µM | > 169 µM |  |  |
| COc1ccc(-n2nc(C(=O)Nc3ccc(NS(C)(=O)=O)cc3)c3c2-c2ccccc2S(=O)(=O)N3C)cc1 | Non-toxic | >28 | 8.1 µM | 25 µM | < 50% | > 50 µM | > 226 µM |  |  |
| CN1c2c(C(=O)Nc3ccc(NS(C)(=O)=O)cc3)nn(-c3ccccc3Br)c2-c2ccccc2S1(=O)=O | Toxic | 8.9 | 12 µM |  | > 50% | 26.5 µM | 107 µM |  |  |
| CN1c2c(C(=O)Nc3ccc(NS(C)(=O)=O)cc3)n[nH]c2-c2ccccc2S1(=O)=O | Toxic | 2.5 | 88.2 µM | 65.2 µM | < 50% | > 50 µM | 155 µM |  |  |
| CN1c2c(C(=O)Nc3ccc(NS(C)(=O)=O)cc3)nn(-c3cccc(C(F)(F)F)c3)c2-c2ccccc2S1(=O)=O | Toxic | >28 | 7.7 µM | 33.2 µM | > 50% | 23.7 µM | > 211 µM |  |  |
| CN1c2c(C(=O)Nc3ccc(NS(C)(=O)=O)cc3)nn(-c3ccc(Br)cc3)c2-c2ccccc2S1(=O)=O | Toxic | >22 | 7.4 µM | 21 µM | > 50% | 12.1 µM | > 166 µM |  |  |
| CN1c2c(C(=O)Nc3ccc(NS(C)(=O)=O)cc3)nn(-c3ccc(Cl)c(C(F)(F)F)c3)c2-c2ccccc2S1(=O)=O | Toxic | >25 | 6.4 µM |  | < 50% | > 50 µM | > 160 µM |  |  |
| CN1c2c(C(=O)Nc3ccc(NS(C)(=O)=O)cc3)nn(-c3ccc(Cl)cc3)c2-c2ccccc2S1(=O)=O | Non-toxic | >28 | 8.1 µM | 23.3 µM | > 50% | 7.9 µM | > 224 µM | Toxic |  |
| CN1c2c(C(=O)Nc3ccc(NS(C)(=O)=O)cc3)nn(-c3cccc(F)c3)c2-c2ccccc2S1(=O)=O |  |  |  |  |  |  |  |  | > 370 µM |
| Cc1ccc(-n2nc(C(=O)Nc3ccc(NS(C)(=O)=O)cc3)c3c2-c2ccccc2S(=O)(=O)N3C)cc1Cl | Toxic | >25 | 7 µM | 37 µM | > 50% | 8 µM | > 175 µM |  |  |
| CN1c2c(C(=O)Nc3ccc(NS(C)(=O)=O)cc3)nn(-c3ccc(Cl)c(Cl)c3)c2-c2ccccc2S1(=O)=O | Toxic | >17 | 9.7 µM |  | > 50% | 2.7 µM | > 168 µM |  |  |
| CN1c2c(C(=O)Nc3ccccc3)nn(-c3cccc(F)c3)c2-c2ccccc2S1(=O)=O | Toxic | 12 | 4.5 µM |  | < 50% | > 50 µM | 56 µM |  |  |
| CN1c2c(C(=O)Nc3ccc(NS(C)(=O)=O)cc3)nn(C3CCCCC3)c2-c2ccccc2S1(=O)=O | Toxic | 9.7 | 4.5 µM | 11 µM | > 50% | 43 µM | 44 µM |  |  |
